The structures appear in SMILES notation. Values after ≈ are worked out from the molar mass of the structure shown. Bounds are passed on as bounds.

Data set [1] addresses Glutamate receptor 2 (Homo sapiens, UniProt P42262). Description: Modulatory activity at GluA2 receptor LBD.
Data set [2] can be described thus: Solubility of the compound. Format: physicochemical.
A short description of data set [3]: Intrinsic clearance in rat microsomes assessed per mg of protein. The format is ADME, Microsome.
Data set [4] in a line: Intrinsic clearance in human microsomes assessed per mg of protein. Format: ADME, Microsome.
Data set [5] can be described thus: Permeability from apical to basolateral side of human Caco2 cells. Format: ADME, cell-based. The note with it: Caco-2, read-out: permeability. Background: Caco-2 monolayers are a common model of the intestinal barrier.
The nature of data set [6]: Permeability from basolateral to apical side of human Caco2 cells. Format: ADME, cell-based. The note with it: Caco-2, read-out: permeability.
Data set [7] is described as follows: Plasma concentration in Wistar rat at 1 mg/kg, iv and 5 mg/kg, po. The format is ADME, organism-based.
A short description of data set [8]: Half life in Wistar rat at 1 mg/kg, iv and 5 mg/kg, po. The conditions noted are these: in vivo. The format is ADME, organism-based. The gist of the method: (§1)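 Wistar BRL rats; pharmacokinetics from 1 mg/kg i.v. and 5 mg/kg p.o. dosing; plasma clearance, half-life and oral bioavailability (F%) derived.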
A short description of data set [9]: Bioavailability in Wistar rat at 1 mg/kg, iv and 5 mg/kg, po. Format: ADME, organism-based. The conditions noted are these: in vivo. In outline:
as §1

Data set [10] deals with Hepatocyte. Description: Metabolic stability in rat hepatocytes assessed per cells. The format is ADME, cell-based.
Data set [11] in a line: Clearance in Wistar rat at 2 mg/kg, iv and 10 mg/kg, po. The format is ADME, organism-based. The note with it: in vivo.
Data set [12] is described as follows: Volume of distribution at steady state in Wistar rat at 2 mg/kg, iv and 10 mg/kg, po. The format is ADME, organism-based. The conditions noted are these: in vivo, read-out: Vdss.
Data set [13] can be described thus: Half life in Wistar rat at 2 mg/kg, iv and 10 mg/kg, po. Format: ADME, organism-based. The note with it: in vivo.
A short description of data set [14]: Bioavailability in Wistar rat at 2 mg/kg, iv and 10 mg/kg, po. The format is ADME, organism-based. The note with it: in vivo.
Data set [15] is described as follows: Cmax in Wistar rat cerebrospinal fluid at 2 mg/kg, ip. The format is ADME, organism-based. On the set-up: dose 2 mg/kg, route intraperitoneal. The gist of the method:
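Wistar BRL rats dosed 2 mg/kg i.p.; drug concentration measured in CSF to gauge CNS exposure, Cmax reported.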

Glutamate receptor 2, sequence (P42262 whole entry, the tested form may be a part): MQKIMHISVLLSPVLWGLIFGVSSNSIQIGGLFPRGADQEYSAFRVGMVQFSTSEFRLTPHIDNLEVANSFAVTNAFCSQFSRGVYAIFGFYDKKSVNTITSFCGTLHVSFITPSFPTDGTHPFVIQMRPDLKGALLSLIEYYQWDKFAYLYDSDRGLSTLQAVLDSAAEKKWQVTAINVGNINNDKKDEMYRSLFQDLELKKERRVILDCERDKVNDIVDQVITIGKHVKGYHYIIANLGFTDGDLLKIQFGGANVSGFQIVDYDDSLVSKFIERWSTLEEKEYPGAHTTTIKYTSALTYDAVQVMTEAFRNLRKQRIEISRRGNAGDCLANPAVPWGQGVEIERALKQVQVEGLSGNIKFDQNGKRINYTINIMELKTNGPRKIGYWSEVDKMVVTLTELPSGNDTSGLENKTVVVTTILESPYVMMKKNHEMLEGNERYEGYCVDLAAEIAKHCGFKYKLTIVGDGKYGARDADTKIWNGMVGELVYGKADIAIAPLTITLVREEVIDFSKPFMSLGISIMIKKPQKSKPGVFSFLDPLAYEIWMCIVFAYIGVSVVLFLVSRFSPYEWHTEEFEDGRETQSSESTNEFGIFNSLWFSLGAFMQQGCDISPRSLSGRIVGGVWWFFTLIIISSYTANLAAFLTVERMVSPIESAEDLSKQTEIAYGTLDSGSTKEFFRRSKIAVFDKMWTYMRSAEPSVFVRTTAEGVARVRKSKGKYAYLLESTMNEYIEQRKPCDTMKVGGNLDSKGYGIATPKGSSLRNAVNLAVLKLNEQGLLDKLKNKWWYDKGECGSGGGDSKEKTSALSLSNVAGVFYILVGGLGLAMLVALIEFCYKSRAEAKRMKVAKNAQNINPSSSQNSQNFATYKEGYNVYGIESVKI

`CC(C)S(=O)(=O)N[C@H]1Cc2ccc(Cn3cc(CF)c(C(F)(F)F)n3)cc2C1` showed an EC50 in data set [1] of 1260 nM.
Same read-out and setting: under `CCS(=O)(=O)N[C@H]1Cc2ccc(Cn3cc(CO)c(C(F)(F)F)n3)cc2C1` stands 398 nM.
Still for that read-out and setting: under `CC(C)S(=O)(=O)NC1Cc2ccc(-n3cc(CO)c(C(F)(F)F)n3)cc2C1` (racemic) stands more than 31600 nM.
Still for that read-out and setting: in the case of `CC(C)S(=O)(=O)NC1CCc2cc(Cn3cc(CO)c(C(F)(F)F)n3)ccc21` (stereo not given) it was 100 nM.
In turn, `CN(C)S(=O)(=O)N[C@@H]1Cc2ccc(Cn3cc(CO)c(C(F)(F)F)n3)cc2C1` gave an EC50 in data set [1] of 1000 nM.
`CC(C)S(=O)(=O)N[C@H]1Cc2ccc(Cn3nc(C(F)(F)F)cc3C(F)(F)F)cc2C1` had an EC50 in [1] of 100 nM. Moreover, the solubility in [2] was less than 1 µg/mL.
`CC(C)S(=O)(=O)N[C@H]1Cc2ccc(Cn3nc(C(F)(F)F)c4c3CCNC4)cc2C1`: in [1], the EC50 was 1580 nM. This lies in the single-digit micromolar range.
The molecule `CC(C)S(=O)(=O)N[C@H]1Cc2ccc(Cc3ccc(C(F)(F)F)o3)cc2C1` showed an EC50 in data set [1] of 1000 nM.
In [1], `CC(C)S(=O)(=O)N[C@H]1Cc2ccc(Cn3cc(CO)c(C(F)(F)F)n3)cc2C1` showed an EC50 of 501 nM. Besides, the microsomal CLint in data set [3] was 31 µL/min/mg; in [4], 23 µL/min/mg. Also, in data set [5], the Papp A→B worked out at 12.8 ×10⁻⁶ cm/s. Further, the Papp B→A in data set [6] came to 29 ×10⁻⁶ cm/s.
As to `O=S(=O)(N[C@@H]1Cc2ccc(Cn3cc(CO)c(C(F)(F)F)n3)cc2C1)C1CC1`, the EC50 in data set [1] was 2510 nM. That is a single-digit micromolar value.
Same read-out and setting: under `Cn1cc(S(=O)(=O)NC2CCc3cc(Cn4cc(CO)c(C(F)(F)F)n4)ccc32)c(C(F)(F)F)n1` (stereo not given) stands 1260 nM.
As to `O=S(=O)(N[C@H]1Cc2ccc(Cn3cc(CO)c(C(F)(F)F)n3)cc2C1)C(F)(F)F`, the EC50 in data set [1] was 5010 nM.
Take `CC(C)S(=O)(=O)N[C@H]1Cc2ccc(Cn3cc(CCO)c(C(F)(F)F)n3)cc2C1`: the EC50 in data set [1] is 1260 nM. This EC50 is about 4-fold lower than that of the molecule before.
As for `CC(C)S(=O)(=O)NC[C@H](C)c1ccc(-n2cc(CO)c(C(F)(F)F)n2)cc1`, the microsomal CLint in [3] and in data set [4] was less than 12 µL/min/mg each time. Moreover, the Papp A→B in data set [5] amounted to 20.6 ×10⁻⁶ cm/s. The Papp B→A in data set [6] worked out at 28.7 ×10⁻⁶ cm/s. For the same molecule, the clearance in data set [7] was 49.7 mL/min/kg. Further, in data set [8], the half-life was 1 h. Moreover, in data set [9], the bioavailability is 3.2%.
Consider `O=S(=O)(NC1CCc2cc(Cn3cc(CO)c(C(F)(F)F)n3)ccc21)C1CC1` (stereo not given), for which, in [1], the EC50 was 158 nM. This lies in the sub-micromolar range.
On the same count and under the same terms, under `CCn1nc(C(F)(F)F)cc1Cc1ccc2c(c1)C[C@@H](NS(=O)(=O)C(C)C)C2` stands 1260 nM; under `CS(=O)(=O)NC1CCc2cc(Cn3cc(CO)c(C(F)(F)F)n3)ccc21` (stereo not given), 501 nM; under `CS(=O)(=O)N[C@H]1Cc2ccc(Cn3cc(CO)c(C(F)(F)F)n3)cc2C1`, 7940 nM.
Still for that read-out and setting: in the case of `COc1ccccc1S(=O)(=O)NC1CCc2cc(Cn3cc(CO)c(C(F)(F)F)n3)ccc21` (stereo not given) it was 2000 nM; in that of `CC(C)S(=O)(=O)N[C@H]1Cc2ccc(Cn3nc(C(F)(F)F)c4c3CCCC4)cc2C1`, 1260 nM.
Regarding `CC(C)S(=O)(=O)N[C@@H]1Cc2ccc(Cn3cc(CO)c(C(F)(F)F)n3)cc2C1`, the EC50 in data set [1] is 398 nM.
For `O=S(=O)(N[C@@H]1Cc2ccc(Cn3cc(CO)c(C(F)(F)F)n3)cc2C1)C(F)(F)F`, the midpoint of the response in data set [1], the EC50, lay at 2510 nM. Also, the solubility in data set [2] came to 84 µg/mL (≈ 189 µM). Also, the clearance was less than 12 µL/min/mg in [3], less than 12 µL/min/mg in data set [4] and 1.9 mL/min/kg in data set [11]. The same molecule yielded a Stability in [10] of less than 6 µL/min. Further, the Papp A→B in [5] worked out at 16.9 ×10⁻⁶ cm/s. Also, the Papp B→A in data set [6] is 26.4 ×10⁻⁶ cm/s. Also, the Vd in data set [12] is 1 L/kg. The half-life in data set [13] was 7.4 h. Moreover, the bioavailability in data set [14] is 100%. Besides, the Cmax in [15] was determined as 120 nM.
Molecule `CC(C)S(=O)(=O)N[C@H]1Cc2ccc(Cn3cc(CO)c(C(F)(F)F)c3)cc2C1` gave an EC50 in [1] of 794 nM.
For the molecule `NC(=O)c1c(NC(=O)Cn2cc(CO)c(C(F)(F)F)n2)sc2c1CCCC2`, in [1], a half-maximal effect (EC50) was put at 398 nM. In addition, the solubility in data set [2] amounted to 20 µg/mL (≈ 49.7 µM).
In [1], `CC(C)S(=O)(=O)N[C@H]1Cc2ccc(Cn3ncc(CO)c3C(F)(F)F)cc2C1` showed an EC50 of 3980 nM.
In turn, `CCNCc1cn(CC(=O)Nc2sc3c(c2C(N)=O)CCCC3)nc1C(F)(F)F` had an EC50 in [1] of 794 nM. The molecule further had a half-life in [13] of 1.1 h.

As a reminder, the EC50 is the midpoint of the concentration-response curve. The low end stands for greater potency, the high end for weaker potency. One may read the solubility as the concentration that dissolves in the medium under given conditions. A lower solubility goes with little dissolved substance. What is called microsomal CLint is the capacity of the preparation to metabolise the compound, expressed as a volume cleared per time. Higher therefore signals rapid turnover. One may read the half-life as the time needed for the level to fall by half in the phase considered. The term bioavailability denotes dose-corrected exposure relative to a reference, in per cent. Broadly, the Cmax is the maximum level reached in the sampled fluid or tissue.

The record behind these values is ChEMBL document CHEMBL1641466, “Structure based evolution of a novel series of positive modulators of the AMPA receptor” (Bioorg Med Chem Lett, 2011).
